Measured values from PubChem BioAssay AID624204 (Sanford-Burnham Center for Chemical Genomics, 2012).
Hit rate of the full screen: of about 360,000 compounds, about 770 (0.21%) were called active. The sample holds actives, similar compounds and a random draw of the others, so the mix is not that of the screen.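 How the source made its calls: active means inhibition at least 30% at 10 µM, raw YFP signal under a set limit, fluorescence ratio 0.5 to 1.5; inactive means the rest.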

The compounds below were run against Sentrin-specific protease 1 (Homo sapiens) (UniProt Q9P0U3) (assay: human SENP1 catalytic domain inhibitors, primary screen, biochemical, FRET, uHTS (AID 624204;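 further: 0% = enzyme with DMSO and 100% = no enzyme wells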)). Details: recombinant SENP1 catalytic domain, CyPet-SUMO1-YPet FRET cleavage; at 10 µM; active compounds read high.
Procedure, shortened: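 System: Recombinant human SENP1 catalytic domain, His6-tagged | Incubation: Enzyme reaction for 50 min at room temperature, dark | Medium: Tris pH 8 with BME, BSA, NP40 and catalase | Also added: 25 nM SUMO1 FRET substrate | Compound: 10 µM single point, 0.5% DMSO | Measured by: FRET fluorescence in CFP and YFP emission channels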

Sequence of Sentrin-specific protease 1 (Homo sapiens) (Q9P0U3 419-644 limits assumed): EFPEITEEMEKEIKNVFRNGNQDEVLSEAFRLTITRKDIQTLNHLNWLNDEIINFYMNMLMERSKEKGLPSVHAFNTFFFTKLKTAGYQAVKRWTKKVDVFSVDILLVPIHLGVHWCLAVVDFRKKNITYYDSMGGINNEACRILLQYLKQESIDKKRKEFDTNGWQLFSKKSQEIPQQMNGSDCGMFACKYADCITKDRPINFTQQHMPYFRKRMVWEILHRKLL

inhibition, active:
COc1ncnc2c1N=C1CC(C)(C)CC(N)=C1S2 33.8%
CCOc1cc(/C=C2\SC(N3CCCC(C)C3)=NC2=O)ccc1O (configuration not stated) 58.5%
CCCCCn1nnnc1-c1nc2cc3ccccc3cc2[nH]c1=O 70.6%
c1coc(-c2nc3nc4ccccc4n3nc2-c2ccco2)c1 86.8%
CCOC(=O)C1CCN(c2ncnc3c2c(-c2ccccc2)cn3-c2ccc(C)cc2)CC1 47.1%
O=C1C=C(c2cccc(Cl)c2O)C[C@@H](c2ccc(F)cc2)C1 54.2%
CN(C)c1ccc(Nc2c3c4c(cccc4n(C)c2=O)C(=O)c2ccccc2-3)cc1 60.4%
O=C1/C(=C/c2coc3ccc(O)cc3c2=O)SC(=S)N1c1ccccc1 46.8%
CN1CCN(/N=C/c2ccc(-c3ccc([N+](=O)[O-])cc3)o2)CC1 58.4%
N/C(=N\OC(=O)N1c2ccccc2Sc2ccccc21)c1ccc(Br)cc1 45.8%
C=CC1=C(C(=O)O)N2C(=O)[C@@H](NC(=O)/C(=N/OCC(=O)O)c3csc(N)n3)[C@H]2SC1 56%
Cc1nn2c(c1-c1ccccc1)N=C(c1ccco1)CC2c1ccccc1 (configuration not stated) 38.7%
Cc1cc(C(=O)N/N=C/c2ccc(N3CCOCC3)cc2)c(C)o1 33.5%

inhibition, inactive:
CC(=O)Nc1ccc(Sc2ccccc2C(=O)N2CCCC2)cn1 0.55%
Cc1cc2c(cc1C)NC1(C[C@H]3CCC(=O)N4CC[C@@H](C1)[C@@H]34)C(=NC(C)(C)CC(C)(C)C)N2 (some centres not stated) 2.4%
O=C(CC1CCCCC1)Nc1c2c(nn1-c1ccc(F)cc1)CS(=O)(=O)C2 -0.662%
COc1ccc(-c2c(C#N)cnc(C)c2C)c(O)c1OC 0.472%
COc1ccc(C=C2CCC3C(CCCC34OCCO4)C2=O)cc1 (configuration not stated) 0.924%
COc1ccc(N2CCC(N3CCN(C)C(CCO)C3)CC2)cc1 (configuration not stated) -1.06%
CCNc1nc(N)nc(-c2cc(Cl)ccc2OC)n1 0.684%
COC(=O)c1c(NC(=O)CN2C(=O)NC(CCc3ccccc3)C2=O)sc2c1CCCCC2 (configuration not stated) -3.88%
Cc1ccccc1Nc1c(-c2ccccc2)nc2ncccn12 14.2%
CC(C)NC(=O)C1(C)CCCCCN1C(=O)c1ccc(-c2ccccc2)cc1 (configuration not stated) 0.518%
CC(C)OC(=O)CC(=O)CC(O)c1cccc([N+](=O)[O-])c1 (configuration not stated) 1.31%
CCCn1c(=O)c2ccccc2n2c(SCC(=O)/C(C#N)=C(\C)N)nnc12 -2.1%
COc1ccc(CC2c3cc(OC)c(OC)cc3CC[N+]2(C)CCC(=O)OCCCCCOC(=O)CC[N+]2(C)CCc3cc(OC)c(OC)cc3C2Cc2ccc(OC)c(OC)c2)cc1OC (configuration not stated) -1.31%
COc1ccccc1-c1noc(CSc2nc(C)cc(=O)[nH]2)n1 0.334%
Cc1cccc(C)c1NC(=O)C(c1cccc2ccccc12)n1c(=O)c(-c2ccco2)nc2ccccc21 (configuration not stated) -49.2%
O=C(CNC(=O)N1CC(=O)Nc2ccccc21)Nc1ccc(Br)cc1F -5.9%
Cc1cccc(-c2nnc(SCC(=O)O)n2Cc2ccccc2)c1 0.0319%
CCOC(=O)c1cc2c(=O)n3ccccc3nc2n(CC(C)C)c1=NC(=O)c1c(-c2c(F)cccc2Cl)noc1C -28.9%
CC(CC(=O)C1C(C)C=CCC1(C)C)NNC(N)=O (configuration not stated) 1.56%
CCCCCn1nnnc1C1c2ccccc2C(=O)N1Cc1ccco1 (configuration not stated) 2.03%
COc1ccc(CCNS(=O)(=O)c2cc3c(cc2C)NC(=O)CO3)cc1OC 2.06%
O=C(O)c1cc(S(=O)(=O)N2CCCCCC2)c(Cl)cc1Cl -0.414%
N#CCC(=O)NC1CCC(CC2CCC(NC(=O)CC#N)CC2)CC1 (configuration not stated) -0.386%
CC1CCN(C2=NC(=O)/C(=C/c3cn[nH]c3-c3ccccc3)S2)CC1 -1.05%
Cc1ccc(Cn2nnc3c(=O)[nH]c(C4CCN(S(=O)(=O)/C=C/c5ccccc5)CC4)nc32)cc1 -2.14%
N/C(=N\OC(=O)CCc1ccccc1)c1ccc(Cl)cc1 4.15%
Nn1c(Cc2cccc3ccccc23)nnc1SCC(=O)N1CC(=O)Nc2ccccc21 3.32%
Cc1ccc2c(c1)N(C(=O)CCC(=O)N1CCc3ccccc3C1)CCO2 1.45%
Cc1ccc(NC(=O)[C@H](Cc2ccccc2)NC(=O)CC[C@H]2O[C@@H](n3ccc(=O)[nH]c3=O)[C@H](O)[C@@H]2O)cc1C 1.31%
FC(F)(F)c1ccc(-n2cn[nH]c2=S)cc1 -0.325%
O=C(NCCC1CCCCN1S(=O)(=O)c1cccs1)C(=O)Nc1ccc(F)cc1F (configuration not stated) 0.809%
Cn1c(N)cc(=O)n(C)c1=S -0.927%
COC(=O)C(C)N=Cc1ccccc1 (configuration not stated) 3.52%
COc1ccccc1-c1nnc(NC(=O)c2cccc(N3C(=O)CCC3=O)c2)o1 1.37%
O=C1/C(=C\c2ccc(O)cc2)CCC1CNc1ccc(Cl)cc1 (configuration not stated) -58.8%
Cn1nnnc1SCC(=O)Nc1ccccc1C(=O)NC1CC1 -4.1%
O=C(CC1CCCCC1)NCc1ccc(F)cc1 1.88%
COc1cccc(COC(=O)C2CCN(S(=O)(=O)c3cccs3)CC2)c1OC -0.283%
O=C(Nc1ccc(F)cc1F)N1CCCN(CCOc2ccccc2)CC1 -1.95%
COc1cccc(CNC(=O)C2CCCN(S(=O)(=O)N3CC(C)CC(C)C3)C2)c1 (configuration not stated) -0.397%
CC(C)c1cc(C(=O)N/N=C/c2ccoc2)c(O)c(C(C)C)c1 1.94%
Cc1cccc(N(C(=O)Cc2cccs2)C(C(=O)NCc2ccco2)c2ccncc2)c1 (configuration not stated) -0.142%
CNS(=O)(=O)c1cccc(C(=O)OCCCC(=O)c2ccccc2)c1 0.585%
O=[N+]([O-])c1cc(S(=O)(=O)Nc2cccc(Cl)c2)ccc1N=Nc1c(O)[nH]c2ccccc12 7.59%
CCC1CCCCN1CCNC(=O)c1[nH]c(C)c(C(C)=O)c1C (configuration not stated) -5.33%
Cc1nc2nc(C)c(CCC(=O)N3CCN(c4ccccc4)CC3)c(C)n2n1 0.72%
Cc1ccc(F)c(NC(=O)CCc2ccccc2)c1 -0.0761%
Cc1ccc(NC(=O)Cn2c(=O)n(CCC(=O)NC3CCN(Cc4ccccc4)CC3)c(=O)c3ccccc32)cc1 2.04%
Cc1cccc(NC(=O)N(Cc2cc3cc(C)cc(C)c3[nH]c2=O)CC2COCCO2)c1 (configuration not stated) 1.21%
CC1(C)CN(c2ccc(-c3ccnc4ncnn34)cc2)C1=O -1.93%
O=C(NCc1cccnc1)c1ccccc1NC(=O)c1c(F)cccc1F 3.29%
CNCC[C@H](Oc1ccc(C(F)(F)F)cc1)c1ccccc1 -0.124%
COC(=O)c1ccc(NC(=O)CSc2nncn2-c2cccnc2)cc1 -5.21%
CCCCn1nnnc1NCc1cc(OC)c(OC)c(OC)c1 1.02%
CCCS(=O)(=O)N1CCCC(C(=O)NCCN2CCCCC2C)C1 (configuration not stated) -23.8%
CCc1ccc(C(=O)NN=C2CCCCCC2)s1 1.74%
O=C(OCC(=O)N1CCCCCC1)c1ccc(Br)c(S(=O)(=O)N2CCOCC2)c1 2.31%
COc1ccc(N2C(=O)CC(N3CCC(C(N)=O)CC3)C2=O)cc1 (configuration not stated) -0.137%
Cc1c(C(=O)NCCN2C(=O)S/C(=C\c3cccs3)C2=O)cccc1[N+](=O)[O-] 5.33%
Cn1c(-c2sccc2OCc2cccc(C(F)(F)F)c2)n[nH]c1=S 2.98%
CCC1OC(c2ccc([N+](=O)[O-])cc2)=Nc2ccccc21 (configuration not stated) -7.92%
O=C(COC(=O)Cn1cnc2ccccc2c1=O)NCC12CC3CC(CC(C3)C1)C2 -2.59%
CC(=O)NCC(=O)N1CCC(n2nccc2NC(=O)CCCc2ccccc2)CC1 0.687%
O=C(N/N=C/c1ccc(Br)o1)c1cncc(Br)c1 0.704%
CCOC(=O)CCC(=O)OCC(=O)NC(C)C1CC2CCC1C2 (configuration not stated) 2.09%
CC(/C=C/C1(O)C(C)CC(=O)CC1(C)C)OC1OC(CO)C(O)C(O)C1O (configuration not stated) -6.63%
Cc1cccc(Nc2nnc(SCC(=O)c3c(N)n(C4CC4)c(=O)[nH]c3=O)s2)c1C 1.61%
COc1ccc(S(=O)(=O)N(C)C[C@H]2OCc3cnnn3CCCC(=O)N([C@H](C)CO)C[C@H]2C)cc1 0.96%
CCCCn1c(-c2cccc(C)c2)nc2cc3[nH]c(=O)c(C(C)C)nc3cc21 -46.9%
Cc1ccc(-c2c(N)nc3ncccn23)cc1 -17.5%
O=C1C=C(c2cccc(Cl)c2)C[C@@H](c2ccc(F)cc2)C1 1.33%
CC(C)(C)OC(=O)C[C@@H]1C/C=C\C[C@@H](CC(=O)N[C@@H](CO)Cc2ccccc2)C(=O)N2CCC[C@H]2COC1=O 1.24%
COc1ccc(/C=C(\NC(=O)c2ccc(OCC(C)C)cc2)C(=O)OCc2ccco2)cc1 -2.88%
O=C(c1cccs1)N(Cc1cc2ccccc2[nH]c1=O)CC1CCCO1 (configuration not stated) 0.621%
COc1cc(Br)cc(/C=N/c2ncn[nH]2)c1O 10.2%
O=S(=O)(c1ccc(F)cc1)N1CCN(C(=S)NC2CCCC2)CC1 2.06%
CCCC(=O)N1CCC(CCC(=O)NC2CC2)CC1 2.3%
CCc1ccc(OC(C)C(=O)Nc2ccc(S(=O)(=O)Nc3cc(C)on3)cc2)cc1 (configuration not stated) 2.02%
Brc1cc(/C=N/n2cnnc2)oc1Br 2.85%
